ChEMBL document CHEMBL1125235, “Doxorubicin analogues incorporating chemically reactive substituents” (J Med Chem, 1991)
pIC50: −log10 of the molar value.

Columns and labels:
L1210 = test: Ability to inhibit growth of L1210 leukemic cell lines was determined in an in vitro MTT assay.; assay type: functional, cell-based; settings: Mus musculus
Summary of the method: (§1)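 Murine leukemia cells in RPMI 1640 with 10% heat-inactivated FCS, 2-mercaptoethanol; exponentially growing at 10^6 cells/mL, exposed to varying drug concentrations (DMSO stock, final 0.5% DMSO; controls same) for 1 h at 37 °C, washed twice with ice-cold PBS, resuspended at 2 × 10^5/mL in drug-free medium, cultured 72 h. IC50 = concentration giving 50% growth inhibition versus untreated controls.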

MES-SA [1] = test: Ability to inhibit growth of doxorubicin-sensitive (MES-SA) uterine sarcoma cell line was determined in an in vitro MTT assay.; assay type: functional, cell-based; settings: Homo sapiens
Summary of the method: (§2)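 Uterine sarcoma cells in Waymouth's/McCoy's 5A with 15% FCS and insulin. MES-SA seeded at 4 × 10^3, MES-SA/DOX at 6 × 10^3 per well, attached 16–24 h, then given drug-containing medium (final DMSO 0.5%) for 72 h. MTT added for 3 h at 37 °C, formazan dissolved in DMSO, OD read at 570 nm. IC50 versus untreated controls.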

MES-SA [2] = test: Ability to inhibit growth of doxorubicin-resistant (MES-SA/DOX) uterine sarcoma cell line was determined in an in vitro MTT assay.; assay type: functional, cell-based; settings: Homo sapiens; summary of the method: as §2
P388 = test: Ability to inhibit growth of P388 leukemic cell line was determined in an in vitro MTT assay.; assay type: functional, cell-based; settings: Mus musculus; summary of the method: as §1
KBM-3 cell line = test: Ability to inhibit growth of human myelogenous leukemic cell line KBM-3 was determined in an in vitro clonogenic assay.
KBM-3/DOX cell line = test: Ability to inhibit growth of human myelogenous leukemic cell line KBM-3 variant namely KBM-3/DOX, was determined in an in vitro clonogenic assay.

| pIC50 (L1210) | pIC50 (P388) | pIC50 (KBM-3 cell line) | pIC50 (KBM-3/DOX cell line) | Structure (SMILES) | pIC50 (MES-SA [1]) | pIC50 (MES-SA [2]) |
| --- | --- | --- | --- | --- | --- | --- |
| 5.68 | 5.82 | 6.85 | 6.80 | COc1cccc2c1C(=O)c1c(O)c3c(c(O)c1C2=O)C[C@](O)(C(=O)CO)C[C@@H]3OC1CC(NC(=O)CBr)C(O)C(C)O1 (stereo partly specified) | 6.70 | 6.10 |
| 5.68 | 5.54 | – | – | COc1cccc2c1C(=O)c1c(O)c3c(c(O)c1C2=O)C[C@](O)(C(=O)CO)C[C@@H]3OC1CC(NC(=O)CCl)C(O)C(C)O1 (stereo partly specified) | 6.40 | 5.57 |
| 6.70 | 5.91 | 7.59 | 6.31 | COc1cccc2c1C(=O)c1c(O)c3c(c(O)c1C2=O)C[C@@](O)(C(=O)CO)C[C@@H]3O[C@H]1C[C@H](N)[C@H](O)[C@H](C)O1 [DOXORUBICIN] | 7.40 | 5.38 |

| Structure (SMILES) | pIC50 (L1210) | pIC50 (P388) | pIC50 (KBM-3 cell line) | pIC50 (KBM-3/DOX cell line) | pIC50 (MES-SA [1]) | pIC50 (MES-SA [2]) |
| --- | --- | --- | --- | --- | --- | --- |
| COc1cccc2c1C(=O)c1c(O)c3c(c(O)c1C2=O)C[C@](O)(C(=O)CO)C[C@@H]3OC1CC(NC(=O)c2ccc(S(=O)(=O)F)cc2)C(O)C(C)O1 (stereo partly specified) | 5.16 | 5.11 | – | – | 5.42 | 5.16 |
| COc1cccc2c1C(=O)c1c(O)c3c(c(O)c1C2=O)C[C@](O)(C(=O)CO)C[C@@H]3OC1CC(NC(=O)N(CCCl)N=O)C(O)C(C)O1 (stereo partly specified) | 5.54 | 5.54 | 6.68 | 6.60 | 6.10 | 5.11 |
